Results: ChEMBL document CHEMBL1147796, “New potent P-glycoprotein inhibitors carrying a polycyclic scaffold” (J Med Chem, 2006)

Experiments:
[1] = biological target: T1, ATP-dependent translocase ABCB1 (Homo sapiens, UniProt P08183); assay: Reversal of multi-drug resistance in L5178Y cells transfected with human MDR1 as relative fluorescent rhodamine123 activity at 1 ug/mL; type: cell-based
In short: (§1)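 L5178Y mouse T-cell lymphoma subline carrying the human MDR1 gene, with the parental drug-sensitive line also listed. A larger number of cells was exposed to compound for 30 min. Rhodamine 123 accumulation was read by fluorescence, and P-gp-mediated efflux reversal was expressed as a fluorescence activity ratio.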

[2] = biological target: T1, ATP-dependent translocase ABCB1; assay: Reversal of multi-drug resistance in L5178Y cells transfected with human MDR1 as relative fluorescent rhodamine123 activity at 0.1 ug/mL; type: cell-based; in short: as §1
[3] = biological target: T1, ATP-dependent translocase ABCB1; assay: Antiproliferative activity against human MDR1 transfected mouse L5178Y cell line; type: functional, cell-based; conditions: read-out: ID50 (the source's name) (converted)

T1 sequence (P08183 whole entry): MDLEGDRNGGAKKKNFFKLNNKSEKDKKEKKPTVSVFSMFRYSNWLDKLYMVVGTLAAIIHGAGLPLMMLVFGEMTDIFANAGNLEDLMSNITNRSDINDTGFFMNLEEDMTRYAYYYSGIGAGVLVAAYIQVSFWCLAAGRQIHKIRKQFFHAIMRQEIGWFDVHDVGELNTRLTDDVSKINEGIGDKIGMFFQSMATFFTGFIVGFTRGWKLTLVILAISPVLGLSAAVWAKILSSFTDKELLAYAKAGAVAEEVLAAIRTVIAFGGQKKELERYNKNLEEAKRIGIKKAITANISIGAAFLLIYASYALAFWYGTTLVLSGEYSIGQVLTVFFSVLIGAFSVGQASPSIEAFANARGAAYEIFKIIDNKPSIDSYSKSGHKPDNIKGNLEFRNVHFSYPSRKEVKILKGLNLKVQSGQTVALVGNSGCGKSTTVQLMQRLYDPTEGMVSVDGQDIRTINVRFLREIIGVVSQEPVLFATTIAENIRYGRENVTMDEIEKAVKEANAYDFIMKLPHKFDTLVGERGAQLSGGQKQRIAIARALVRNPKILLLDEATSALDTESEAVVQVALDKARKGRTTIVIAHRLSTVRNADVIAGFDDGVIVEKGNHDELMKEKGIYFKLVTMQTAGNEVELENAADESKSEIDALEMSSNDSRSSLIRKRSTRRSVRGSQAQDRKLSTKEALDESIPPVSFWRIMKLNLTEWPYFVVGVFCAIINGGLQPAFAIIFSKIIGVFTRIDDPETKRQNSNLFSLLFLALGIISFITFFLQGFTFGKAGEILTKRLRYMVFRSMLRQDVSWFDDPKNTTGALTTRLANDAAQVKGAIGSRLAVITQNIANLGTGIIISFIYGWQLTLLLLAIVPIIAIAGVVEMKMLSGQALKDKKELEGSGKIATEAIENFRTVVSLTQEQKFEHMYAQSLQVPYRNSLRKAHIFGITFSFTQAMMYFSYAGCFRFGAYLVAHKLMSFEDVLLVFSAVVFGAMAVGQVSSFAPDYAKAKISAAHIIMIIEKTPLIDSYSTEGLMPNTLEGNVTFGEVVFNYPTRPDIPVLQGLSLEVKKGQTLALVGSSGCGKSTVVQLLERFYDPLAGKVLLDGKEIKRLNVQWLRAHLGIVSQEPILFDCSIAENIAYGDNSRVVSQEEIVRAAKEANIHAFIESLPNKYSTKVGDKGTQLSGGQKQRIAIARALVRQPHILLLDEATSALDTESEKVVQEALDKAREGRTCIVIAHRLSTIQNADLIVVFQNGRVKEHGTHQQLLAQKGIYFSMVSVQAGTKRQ

Row | SMILES | Ratio [1] | Ratio [2] | GI50 [3] [µM]
1 | COc1ccc(CCN(C)CCN2C(=O)C3C4c5ccccc5C(c5ccccc54)C3C2=O)cc1OC (centres undefined) | 47.85 | 2.76 | 4.23
2 | COc1ccc(CCN(C)CCCN2C(=O)C3C4c5ccccc5C(c5ccccc54)C3C2=O)cc1OC (centres undefined) | 28.62 | 7.91 | 5.72
3 | COc1ccc(CCN(C)CC#CCN2C(=O)C3C4c5ccccc5C(c5ccccc54)C3C2=O)cc1OC (centres undefined) | 89.35 | 2.65 | 2.55
